For data set [1], the target named is cAMP-dependent protein kinase catalytic subunit alpha (Homo sapiens) (UniProt P17612). Description: Inhibition of full length human PKAcalpha assessed as remaining activity at 1 uM using LRRASLG as substrate incubated for 40 mins by scintillation counting method relative to control. Summed up:
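Run as an outsourced KinaseProfiler service, with human PKA and Akt1, Akt2 and Akt3 in the same panel. Each compound was tested at a single 1 µM concentration, and the result is reported as kinase activity remaining, as a percentage of control.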

Data set [2] addresses RAC-gamma serine/threonine-protein kinase (Homo sapiens, UniProt Q9Y243, S472D). Description: Inhibition of full length human Akt3 S472D mutant using GRPRTSSFAEGKK as substrate incubated for 40 mins by scintillation counting method. Put shortly:
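Eurofins KinaseProfiler enzymatic assay on human Akt isoforms. IC50 values are the mean of at least three independent replicates ± standard deviation.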

The next data set concerns HepG2. The data set is described as follows: Cytotoxicity against human HepG2 cells assessed as reduction in cell viability by MTT assay. The format is functional, cell-based. Put shortly: (§1)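 Hepatoma cells were grown in DMEM with 10% FBS and streptomycin, then treated with compounds. Viability was read by MTT.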
Another data set has as its system SMMC-7721. The data set is described as follows: Cytotoxicity against human SMMC-7721 cells assessed as reduction in cell viability by MTT assay. The format is functional, cell-based. Put shortly: as §1
A general note: Tetrazolium assays rely on reduction of a dye to a coloured formazan, in cell work by metabolically active cells.

Data set [3] deals with Huh-7. The data set is described as follows: Induction of apoptosis in human Huh-7 cells assessed as viable cells at 0.1 uM by Annexin V/propidium iodide staining based flow cytometric analysis (reference value: 94.83%). The format is functional. The settings on record: read-out: Activity. In general terms: A flow cytometer gives signals particle by particle.
Data set [4] deals with Huh-7. The data set is described as follows: Induction of apoptosis in human Huh-7 cells assessed as viable cells at 0.2 uM by Annexin V/propidium iodide staining based flow cytometric analysis (reference value: 94.83%). The settings on record: read-out: Activity. The format is functional.
Data set [5] deals with Huh-7. The data set is described as follows: Induction of apoptosis in human Huh-7 cells assessed as early apoptotic cells at 0.2 uM by Annexin V/propidium iodide staining based flow cytometric analysis (reference value: 1.43%). The format is functional.
Data set [6] concerns Huh-7. The data set is described as follows: Induction of apoptosis in human Huh-7 cells assessed as late apoptotic cells at 0.2 uM by Annexin V/propidium iodide staining based flow cytometric analysis (reference value: 3.15%). The class given is functional.
Data set [7] relates to Huh-7. The data set is described as follows: Induction of apoptosis in human Huh-7 cells assessed as necrotic cells at 0.1 uM by Annexin V/propidium iodide staining based flow cytometric analysis (reference value: 0.59%). The format is functional.
In a further data set the test system is Hep 3B2. Description: Induction of autophagy in human Hep3B cells harboring GFP-LC3 assessed as increase in number of the autophagosome puncta at 0.2 uM after 6 hrs. The class given is functional, cell-based. Put shortly: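 GFP-LC3-transfected cells were exposed to saline or compound for 6 h, then fixed with paraformaldehyde. Autophagosome puncta were scored by fluorescence of accumulated GFP-LC3.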

Data set [8] deals with Glycogen synthase kinase-3 beta (Homo sapiens) (UniProt P49841). Description: Inhibition of GSK3beta phosphorylation at […] residue in human Huh-7 cells at 0.1 to 0.2 uM by Western blot analysis. The format is cell-based. The settings on record: dose 0.1-0.2 µM. Put shortly: (§2)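 Huh-7 cells were treated with or without compound. Total protein extracts were separated by SDS-PAGE and transferred to PVDF. Membranes were probed with primary antibodies, then HRP-conjugated secondary antibody (1:10,000), and detected by enhanced chemiluminescence.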
In general terms: In western blotting, separated proteins are transferred to a membrane and probed.

Data set [9] can be described thus: Effect on total AKT protein level in human Huh-7 cells at 0.1 to 0.2 uM by Western blot analysis. The settings on record: huh-7, 0.2 µM, dose 0.1-0.2 µM. The class given is ADME, cell-based. Summed up:
as §2

Data set [10] is described as follows: Effect on total GDK3beta protein level in human Huh-7 cells at 0.1 to 0.2 uM by Western blot analysis. The class given is ADME, cell-based. The settings on record: huh-7, 0.2 µM, dose 0.1-0.2 µM. Summed up:
as §2

Data set [11] has as its system Huh-7. Description: Induction of apoptosis in human Huh-7 cells assessed as upregulation of cytochromeC protein expression at 0.1 to 0.2 uM by Western blot analysis. The class given is functional, cell-based. The settings on record: dose 0.1-0.2 µM. Put shortly: as §2
The subject of data set [12] is Huh-7. The data set is described as follows: Induction of autophagy in human Huh-7 cells assessed as decrease in m-TOR phosphorylation at 0.1 to 0.2 uM by Western blot analysis. The format is functional, cell-based. The settings on record: dose 0.1-0.2 µM. Put shortly:
as §2

Data set [13] deals with Huh-7. Description: Induction of autophagy in human Huh-7 cells assessed as increase in p62/SQSTM1 protein expression at 0.1 to 0.2 uM by Western blot analysis. The class given is functional, cell-based. The conditions noted are these: dose 0.1-0.2 µM. Put shortly:
as §2

Data set [14] has as its system Huh-7. Description: Induction of autophagy flux arrest in human Huh-7 cells assessed as reduction in LC3 at 0.2 uM by immunofluorescence staining based assay. The class given is functional, cell-based. Put shortly:
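Huh-7 cells with or without 0.2 µM compound were immunofluorescently co-stained for LC3 (autophagosome) and LAMP1 (lysosome). Co-localization was assessed by fluorescence imaging.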

The subject of data set [15] is Huh-7. Description: Induction of autophagy in human Huh-7 cells assessed as reduction in cathepsin B activity at 0.2 uM in presence of Baf-A1. The format is functional, cell-based.
The test system of data set [16] is Huh-7. The data set is described as follows: Induction of autophagy in human Huh-7 cells assessed as reduction in cathepsin D activity at 0.2 uM in presence of Baf-A1. The class given is functional, cell-based.
The test system of data set [17] is Huh-7. The data set is described as follows: Induction of autophagosome in human Huh-7 harboring GFP-LC3 cells at 0.2 uM in presence of 3-MA by fluorescence microscopic analysis. The format is functional, cell-based.
The subject of data set [18] is Huh-7. Description: Induction of autophagosome in human Huh-7 harboring GFP-LC3 cells at 0.2 uM in presence of Baf-A1 by fluorescence microscopic analysis. The class given is functional, cell-based.
Data set [19] concerns Huh-7. The data set is described as follows: Antitumour activity against human Huh-7 cells xenografted in nude mouse assessed as reduction in tumour growth at […], ip up to 15 days. The class given is functional, organism-based. The settings on record: time day <=15. Put shortly: (§3)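 Nude mice bearing subcutaneous Huh-7 xenografts received 25 or 50 mg/Kg compound intraperitoneally. Tumor volume was followed from day 1 to day 15, with excised tumors weighed at the end. Body weight was also monitored.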

Data set [20] deals with Huh-7. The data set is described as follows: Antitumour activity against human Huh-7 cells xenografted in nude mouse assessed as reduction in tumour volume at […], ip up to 15 days. The format is functional, organism-based. The conditions noted are these: time day <=15. Put shortly: as §3
The subject of data set [21] is Huh-7. Description: Antitumour activity against human Huh-7 cells xenografted in nude mouse assessed as reduction in tumour weight at […], ip up to 15 days. The class given is functional, organism-based. The settings on record: time day <=15.

Active and inactive are the calls of the source. The calls are words filed in the database; no cut-off is given here.

RAC-gamma serine/threonine-protein kinase, sequence (Q9Y243 2-479 S472D limits assumed): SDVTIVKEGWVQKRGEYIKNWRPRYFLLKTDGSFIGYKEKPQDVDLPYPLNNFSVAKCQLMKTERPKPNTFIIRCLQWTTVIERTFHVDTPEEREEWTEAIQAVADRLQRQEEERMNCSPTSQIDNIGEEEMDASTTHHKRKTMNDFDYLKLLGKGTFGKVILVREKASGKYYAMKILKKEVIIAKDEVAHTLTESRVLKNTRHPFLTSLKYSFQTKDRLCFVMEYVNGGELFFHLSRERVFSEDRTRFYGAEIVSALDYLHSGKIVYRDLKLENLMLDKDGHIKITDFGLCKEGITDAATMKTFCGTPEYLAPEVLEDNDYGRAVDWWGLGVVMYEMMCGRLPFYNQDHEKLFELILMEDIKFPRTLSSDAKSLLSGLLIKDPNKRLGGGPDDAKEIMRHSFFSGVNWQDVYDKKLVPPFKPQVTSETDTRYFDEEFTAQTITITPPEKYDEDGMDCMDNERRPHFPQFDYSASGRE
Glycogen synthase kinase-3 beta (Homo sapiens), sequence (P49841 whole entry, looked up): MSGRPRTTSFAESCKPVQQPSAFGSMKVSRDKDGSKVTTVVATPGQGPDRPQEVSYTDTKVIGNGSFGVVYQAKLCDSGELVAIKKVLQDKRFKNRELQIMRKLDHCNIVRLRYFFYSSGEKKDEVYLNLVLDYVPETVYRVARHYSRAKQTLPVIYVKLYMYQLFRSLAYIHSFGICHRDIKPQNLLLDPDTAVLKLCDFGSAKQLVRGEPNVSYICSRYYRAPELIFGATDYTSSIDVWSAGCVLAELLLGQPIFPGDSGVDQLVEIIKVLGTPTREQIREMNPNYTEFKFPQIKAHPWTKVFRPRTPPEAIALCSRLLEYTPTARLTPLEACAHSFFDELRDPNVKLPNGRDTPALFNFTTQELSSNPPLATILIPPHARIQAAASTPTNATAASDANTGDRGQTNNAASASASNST

Take `O=C(C(CNC1CCCC1)c1ccc(Cl)cc1)N1CCN(c2ncnc3sc4c(c23)CCC4)CC1` (centres undefined): the Activity in data set [1] is 35%; in the data set on Huh-7 [5], 7.1%; in the data set with Huh-7 [6], 9.13%; in the data set on Huh-7 [7] it was 2.69%; in [9], “Non-Toxic”; in data set [10] it was “Non-Toxic”. Further, the IC50 (in general, the concentration needed to halve the response being measured) in data set [2] came out at 129 nM; with HepG2 it was 183 nM; in the data set on SMMC-7721 it was 386 nM. In addition, the viability at 0.1 µM in the data set with Huh-7 [3] stood at 84.2%. Moreover, the viability at 0.2 µM with Huh-7 [4] amounted to 80.8%. Moreover, the outcome in the data set on Hep 3B2, with Huh-7 [11], in the data set on Huh-7 [12], in the data set on Huh-7 [13], with Huh-7 [14] and with Huh-7 [15] was Active. For the same compound, the outcome with Huh-7 [16], with Huh-7 [18], in the data set on Huh-7 [19], in the data set with Huh-7 [20] and in the data set on Huh-7 [21] was Active. Moreover, the inhibition entry in data set [8] was “Active”. The outcome in the data set with Huh-7 [17] was inactive.

(Values after ChEMBL document CHEMBL4680191, “Discovery of novel akt1 inhibitor induces autophagy associated death in hepatocellular carcinoma cells” (Eur J Med Chem, 2020).)
